This is an account of results in PubChem BioAssay AID588417 (The Scripps Research Institute Molecular Screening Center, 2011).

The assay addresses Protein-arginine deiminase type-4 (Homo sapiens) (UniProt Q9UM07). The assay is described as follows: PAD4 enzyme inhibition, citrulline production – biochemical, colorimetric substrate assay, assay provider data, 0-15 µM, late-stage follow-up (AID 588417). The conditions noted are these: recombinant PAD4, BAEE substrate, citrulline colorimetric absorbance. The method in brief:
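Material: Recombinant PAD4 protein | Also added: BAEE substrate at 10 mM | Schedule: 15 min pretreatment plus 15 min reaction, 37 °C | Technique: Absorbance at 540 nm after diacetyl monoxime/thiosemicarbazide color development | Read-out basis: IC50 from fractional PAD4 activity, citrulline quantified via standard curve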

Activity calls are given as the source filed them.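 Rule for the calls: active = IC50 at or below 1 µM; inactive = IC50 above 1 µM.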

Sequence of Protein-arginine deiminase type-4 (Homo sapiens) (Q9UM07 whole entry, looked up): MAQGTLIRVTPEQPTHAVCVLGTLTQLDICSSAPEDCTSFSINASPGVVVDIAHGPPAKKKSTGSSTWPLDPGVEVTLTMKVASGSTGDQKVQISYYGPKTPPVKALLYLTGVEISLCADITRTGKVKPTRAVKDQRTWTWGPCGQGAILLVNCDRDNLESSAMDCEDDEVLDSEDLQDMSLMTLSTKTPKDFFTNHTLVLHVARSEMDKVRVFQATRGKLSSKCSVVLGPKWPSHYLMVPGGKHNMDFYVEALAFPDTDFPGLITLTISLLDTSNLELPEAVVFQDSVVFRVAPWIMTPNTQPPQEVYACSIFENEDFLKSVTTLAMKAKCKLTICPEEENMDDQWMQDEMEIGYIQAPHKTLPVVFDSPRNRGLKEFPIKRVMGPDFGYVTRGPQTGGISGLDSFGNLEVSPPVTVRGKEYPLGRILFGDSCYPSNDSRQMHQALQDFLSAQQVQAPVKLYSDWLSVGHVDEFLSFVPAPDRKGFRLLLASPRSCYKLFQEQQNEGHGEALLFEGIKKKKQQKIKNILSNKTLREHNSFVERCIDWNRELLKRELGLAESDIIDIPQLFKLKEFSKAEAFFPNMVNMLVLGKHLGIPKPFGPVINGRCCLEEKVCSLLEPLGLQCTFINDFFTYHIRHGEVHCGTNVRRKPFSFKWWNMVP

In the case of `COC1=C(Br)C(=O)c2nc(-c3ccccn3)ccc2C1=O`, the IC50 entry was “inactive”.
